Tests used:
[1] = biological target: T1, 5-hydroxytryptamine receptor 1A (Homo sapiens, UniProt P08908); test: Displacement of [3H]8-OH-DPAT from human recombinant 5HT1A receptor expressed in HEK293 cells; type: cell-based
T1 sequence (P08908 whole entry): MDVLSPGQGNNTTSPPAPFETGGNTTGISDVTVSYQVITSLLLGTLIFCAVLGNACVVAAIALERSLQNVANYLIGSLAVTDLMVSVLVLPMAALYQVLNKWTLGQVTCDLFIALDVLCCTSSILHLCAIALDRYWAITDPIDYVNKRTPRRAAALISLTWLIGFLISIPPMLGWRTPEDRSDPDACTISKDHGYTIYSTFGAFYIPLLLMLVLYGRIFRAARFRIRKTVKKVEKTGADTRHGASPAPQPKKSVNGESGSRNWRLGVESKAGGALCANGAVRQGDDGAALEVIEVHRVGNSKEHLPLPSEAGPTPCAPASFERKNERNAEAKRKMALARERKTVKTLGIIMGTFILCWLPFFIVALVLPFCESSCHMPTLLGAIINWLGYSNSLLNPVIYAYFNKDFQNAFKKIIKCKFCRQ
How it was run: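 Membranes from HEK-293 cells expressing human 5-HT1A receptor were incubated in the dark with 4.9 nM [3H]-8-OH-DPAT for 120 min at 37 °C in 50 mM Tris-HCl, 5 mM MgSO4, pH 7.4. Nonspecific binding was taken with 10 µM 5-HT. Filters were presoaked in 0.5% PEI, and bound radioactivity was counted by scintillation. Compounds were screened at 1 µM, then given six-point curves; Ki was derived by Cheng-Prusoff. Triplicates, 2-4 experiments.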

[2] = biological target: T2, 5-hydroxytryptamine receptor 7 (Homo sapiens, UniProt P34969); test: Displacement of [3H]LSD from human recombinant 5HT7 receptor expressed in CHOK1 cells; type: cell-based, CHO-K1
T2 sequence (P34969 whole entry): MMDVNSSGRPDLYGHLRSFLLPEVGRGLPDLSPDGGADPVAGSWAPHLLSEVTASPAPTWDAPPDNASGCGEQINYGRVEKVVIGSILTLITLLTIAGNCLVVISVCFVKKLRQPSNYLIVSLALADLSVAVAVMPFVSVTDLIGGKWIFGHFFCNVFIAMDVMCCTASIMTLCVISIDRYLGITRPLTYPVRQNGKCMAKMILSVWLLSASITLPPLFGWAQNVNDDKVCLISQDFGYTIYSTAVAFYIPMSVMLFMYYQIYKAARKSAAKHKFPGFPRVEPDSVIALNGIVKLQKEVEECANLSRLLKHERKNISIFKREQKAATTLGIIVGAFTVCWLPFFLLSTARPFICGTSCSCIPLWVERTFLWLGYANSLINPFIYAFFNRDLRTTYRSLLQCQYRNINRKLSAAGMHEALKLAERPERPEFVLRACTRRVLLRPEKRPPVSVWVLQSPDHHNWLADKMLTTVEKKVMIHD
How it was run: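 Transfected CHO-K1 membranes in 50 mM Tris-HCl, 10 mM MgSO4, 0.5 mM EDTA, pH 7.4, incubated 120 min at 27 °C with 3 nM [3H]LSD; nonspecific binding with 25 µM clozapine. Ligands screened at 1 µM, then six-concentration curves if displacement over 55%.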

[3] = biological target: T2, 5-hydroxytryptamine receptor 7; test: Antagonist activity at human recombinant 5HT7 receptor expressed in CHOK1 cells assessed as inhibition of serotonon-induced increase in cAMP levels by HTRF assay relative to untreated control; type: functional, cell-based, CHO-K1
[4] = biological target: T2, 5-hydroxytryptamine receptor 7; test: Agonist activity at human recombinant 5HT7 receptor expressed in CHOK1 cells assessed as increase in cAMP levels by HTRF assay; type: functional, cell-based, CHO-K1
[5] = species: Homo sapiens; test: Selectivity for human recombinant 5HT7 receptor over human recombinant 5HT1A receptor
[6] = biological target: T2, 5-hydroxytryptamine receptor 7; test: Agonist activity at human recombinant 5HT7 receptor expressed in CHOK1 cells assessed as increase in cAMP levels by HTRF assay relative to serotonin; type: functional, cell-based; settings: CHO-K1
[7] = biological target: T2, 5-hydroxytryptamine receptor 7; test: Antagonist activity at human recombinant 5HT7 receptor expressed in CHOK1 cells assessed as inhibition of serotonon-induced increase in cAMP levels by HTRF assay; type: functional, cell-based; settings: CHO-K1
[8] = biological target: T3, 5-hydroxytryptamine receptor 1A (Homo sapiens) (UniProt P08908); test: Displacement of [3H]8-OH-DPAT from human recombinant 5HT1A receptor expressed in HEK293 cells at 1 uM; type: cell-based
T3 sequence (whole entry): T1 sequence (P08908 whole entry)
How it was run: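 Membranes from transfected HEK-293 cells in 50 mM Tris-HCl, 5 mM MgSO4, pH 7.4, incubated in the dark 120 min at 37 °C with 4.9 nM [3H]8-OH-DPAT and 1 µM ligand (hydrochloride salt), triplicate. Nonspecific binding with 10 µM 5-HT. Filtration on 0.5% PEI-soaked filters, ice-cold Tris washes, scintillation counting; percent displacement.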

Compound	Ki [1]	Ki [2]	further results
COc1ccccc1N1CCN(CCCCN2Cc3ccccc3C2=O)CC1	> 1000 nM	158 nM	–
O=C1Cc2ccccc2N1CCCN1CCc2ccccc2C1	> 1000 nM	105 nM	–
CN1C[C@@H](NS(=O)(=O)N(C)C)C[C@@H]2c3cccc4c3c(cn4C)C[C@H]21 [MESULERGINE]	–	–	IC50 [3]: 120 nM
COc1ccccc1N1CCN(CCCCCN2C(=O)Cc3ccccc32)CC1	> 1000 nM	63 nM	–
O=C1Cc2ccccc2N1Cc1cccc(CN2CCN(c3cccc4ccccc34)CC2)c1	> 1000 nM	> 1000 nM	–
O=C1c2ccccc2CN1CCCCN1CCN(c2ccccc2)CC1	360 nM	> 1000 nM	–
O=C1Cc2ccccc2N1CCCCN1CCN(c2cccc3ccccc23)CC1	22 nM	47 nM	–
O=C1Cc2ccccc2N1C/C=C\CN1CCN(c2cccc3ccccc23)CC1	11.5 nM	250 nM	–
O=C1Cc2ccccc2N1CC#CCN1CCN(c2cccc3ccccc23)CC1	26 nM	> 1000 nM	–
O=C1Cc2ccccc2N1Cc1ccc(CN2CCN(c3cccc4ccccc34)CC2)cc1	181 nM	> 1000 nM	–
O=C1Cc2ccccc2N1CCCCCN1CCN(c2cccc3[nH]cnc23)CC1	18.1 nM	68 nM	–
O=C1Cc2ccccc2N1CCN1CCc2ccccc2C1	> 1000 nM	350 nM	–
COc1ccccc1N1CCN(CCCCN2C(=O)Cc3ccccc32)CC1	> 1000 nM	32 nM	–
O=C1c2ccccc2CN1CCCCCN1CCN(c2ccccc2)CC1	> 1000 nM	203 nM	–
O=C1Cc2ccccc2N1CCCCCN1CCN(c2cccc3ccccc23)CC1	16 nM	69 nM	–
O=C1Cc2ccccc2N1CCCCN1CCc2ccccc2C1	219 nM	7 nM	EC50 [4]: 310 nM; Activity ([4]; CHO-K1): Dose-dependent effect; Ratio Ki [5]: 31; Activity [6]: 40%; Activity [7]: Dose-dependent effect
O=C1Cc2ccccc2N1CCCCN1CCC(c2ccccc2)CC1	> 1000 nM	160 nM	–
O=C1Cc2ccccc2N1CCCCCN1CCN(c2ccccc2)CC1	> 1000 nM	63 nM	–
O=C1c2cccc3cccc(c23)N1CCCCCN1CCN(c2ccccc2)CC1 [UCM-5600]	–	89 nM	Activity [8]: 92%
O=C1Cc2ccccc2N1C/C=C/CN1CCN(c2cccc3ccccc23)CC1	39 nM	69 nM	–
O=C1Cc2ccccc2N1CCCCN1CCCC(c2ccccc2)C1 (stereo not drawn)	> 1000 nM	193 nM	–
O=C1Cc2ccccc2N1CCCCN1CCN(c2ccccc2)CC1	124 nM	74 nM	–

From ChEMBL document CHEMBL1153441 (J Med Chem, 2009)
